ChEMBL document CHEMBL2434864, “Synthesis and biological evaluation of phenyl substituted polyoxygenated xanthone derivatives as anti-hepatoma agents” (Eur J Med Chem, 2013)
pIC50: −log10 of the molar value.

Key:
[1] = Cytotoxicity against human QSG7701 cells after 48 hrs by CCK-8 assay; format: cell-based; details: QSG7701, 48 h
In short: (§1)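 Cells grown at 37 °C, 5% CO2 in medium with 10% FBS and penicillin/streptomycin: HepG-2 in MEM; QGY-7703, SMMC-7721 and QSG-7701 in 1640 medium. Seeded at 2×10^5 cells/well for 24 h, then exposed to varying compound concentrations or 1% DMSO vehicle for 48 h. CCK-8 added for 3 h more, absorbance read at 450 nm.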

SMMC-7721 = test: Cytotoxicity against human SMMC7721 cells after 48 hrs by CCK-8 assay; format: functional, cell-based; details: SMMC-7721, 48 h; in short: as §1
HepG2 = test: Cytotoxicity against human HepG2 cells after 48 hrs by CCK-8 assay; format: functional, cell-based; details: HepG2, 48 h; in short: as §1
[2] = Cytotoxicity against human QGY7703 cells after 48 hrs by CCK-8 assay; format: functional, cell-based; details: QGY-7703, 48 h; in short: as §1
[3] = Growth inhibition of human QGY7703 cells at 10 uM after 48 hrs by CCK-8 assay relative to control; format: functional; details: QGY-7703, 48 h, read-out: GI
In short: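 QGY-7703 cells were kept in 1640 medium with 10% FBS and penicillin/streptomycin at 37 °C, 5% CO2, then seeded at 2×10^5 cells/well for 24 h. They were treated once at 10 μM for 48 h, followed by CCK-8 for 3 h and A450. Values are percentage inhibition relative to untreated control cells.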

QGY-7703 [4] = test: Induction of apoptosis in human QGY7703 cells assessed as late apoptotic cells at 30 uM after 48 hrs by Annexin V-FITC/propidium iodide staining-based flow cytometric analysis (reference value: 4.25%); format: functional
In short: (§2)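 QGY-7703 cells were seeded at 5×10^5 cells/mL for 24 h, then given 3.75, 7.5, 15 or 30 μM, or DMSO control, for 48 h. Floating and trypsinized adherent cells were pooled, washed twice in cold PBS and resuspended in binding buffer. They were stained with annexin V-FITC/PI for 15 min at room temperature in the dark and analysed by flow cytometry. Mean ± SD of three independent experiments.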

QGY-7703 [5] = test: Induction of apoptosis in human QGY7703 cells assessed as early apoptotic cells at 30 uM after 48 hrs by Annexin V-FITC/propidium iodide staining-based flow cytometric analysis (reference value: 2.63%); format: functional; in short: as §2
QGY-7703 [6] = test: Induction of apoptosis in human QGY7703 cells assessed as early apoptotic cells at 15 uM after 48 hrs by Annexin V-FITC/propidium iodide staining-based flow cytometric analysis (reference value: 2.63%); format: functional; in short: as §2
QGY-7703 [7] = test: Induction of apoptosis in human QGY7703 cells assessed as late apoptotic cells at 15 uM after 48 hrs by Annexin V-FITC/propidium iodide staining-based flow cytometric analysis (reference value: 4.25%); format: functional; in short: as §2
QGY-7703 [8] = test: Induction of apoptosis in human QGY7703 cells assessed as late apoptotic cells at 7.5 uM after 48 hrs by Annexin V-FITC/propidium iodide staining-based flow cytometric analysis (reference value: 4.25%); format: functional; in short: as §2
QGY-7703 [9] = test: Induction of apoptosis in human QGY7703 cells assessed as early apoptotic cells at 7.5 uM after 48 hrs by Annexin V-FITC/propidium iodide staining-based flow cytometric analysis (reference value: 2.63%); format: functional; in short: as §2
QGY-7703 [10] = test: Induction of apoptosis in human QGY7703 cells assessed as late apoptotic cells at 3.75 uM after 48 hrs by Annexin V-FITC/propidium iodide staining-based flow cytometric analysis (reference value: 4.25%); format: functional; in short: as §2
QGY-7703 [11] = test: Induction of apoptosis in human QGY7703 cells assessed as early apoptotic cells at 3.75 uM after 48 hrs by Annexin V-FITC/propidium iodide staining-based flow cytometric analysis (reference value: 2.63%); format: functional; in short: as §2

COc1ccc2c(=O)c3c(OC)cc(OC)c(-c4cccc(C)c4)c3oc2c1OC
pIC50 [1]: < 4.00 | pIC50 (SMMC-7721): 4.83 | pIC50 (HepG2): 5.30 | pIC50 [2]: 4.88 | inhibition of growth at 10 µM [3]: 51.4%

COc1ccc2c(=O)c3c(OC)cc(OC)c(-c4ccc(C)cc4)c3oc2c1OC
pIC50 [1]: 4.18 | pIC50 (SMMC-7721): 5.50 | pIC50 (HepG2): 4.61 | pIC50 [2]: 4.85 | inhibition of growth at 10 µM [3]: 68.1%

COc1ccc2c(=O)c3c(OC)cc(OC)c(-c4ccc(OC(F)(F)F)cc4)c3oc2c1OC
inhibition of growth at 10 µM [3]: 0.53%

COc1ccc2c(=O)c3c(OC)cc(OC)c(-c4cccnc4)c3oc2c1OC
inhibition of growth at 10 µM [3]: 18%

COc1ccc2c(=O)c3c(OC)cc(OC)c(-c4cccc(C#N)c4)c3oc2c1OC
inhibition of growth at 10 µM [3]: -4.17%

COc1ccc2c(=O)c3c(OC)cc(OC)c(-c4ccc(C(F)(F)F)cc4)c3oc2c1OC
inhibition of growth at 10 µM [3]: 5.23%

COc1ccc2c(=O)c3c(OC)cc(OC)c(-c4ccc(C(C)C)cc4)c3oc2c1OC
pIC50 [1]: < 4.00 | pIC50 (SMMC-7721): 4.70 | pIC50 (HepG2): 4.49 | pIC50 [2]: 4.58 | inhibition of growth at 10 µM [3]: 52.7%

COc1ccc2c(=O)c3c(OC)cc(OC)c(-c4ccc(C=O)cc4)c3oc2c1OC
inhibition of growth at 10 µM [3]: 19.7%

COc1ccc2c(=O)c3c(OC)cc(OC)c(-c4cc(C)ccc4C)c3oc2c1OC
pIC50 [1]: 4.04 | pIC50 (SMMC-7721): 4.77 | pIC50 (HepG2): 4.54 | pIC50 [2]: 4.61 | inhibition of growth at 10 µM [3]: 54.3%

COc1ccc2c(=O)c3c(OC)cc(OC)c(-c4cc(F)cc(F)c4)c3oc2c1OC
inhibition of growth at 10 µM [3]: 11.2%

COc1ccc2c(=O)c3c(OC)cc(OC)c(-c4ccccc4)c3oc2c1OC
Activity (QGY-7703 [4]): 23.27% | Activity (QGY-7703 [5]): 15.81% | Activity (QGY-7703 [6]): 10.58% | Activity (QGY-7703 [7]): 18.82% | Activity (QGY-7703 [8]): 12.12% | Activity (QGY-7703 [9]): 8.63% | Activity (QGY-7703 [10]): 4.6% | Activity (QGY-7703 [11]): 2.61% | pIC50 [1]: < 4.00 | pIC50 (SMMC-7721): 5.12 | pIC50 (HepG2): 4.72 | pIC50 [2]: 5.20 | inhibition of growth at 10 µM [3]: 66.5%

COc1cc(OC)c2c(=O)c3ccc(OC)c(OC)c3oc2c1
inhibition of growth at 10 µM [3]: 14.1%

COc1ccc2c(=O)c3c(OC)cc(OC)c(-c4ccccc4F)c3oc2c1OC
pIC50 [1]: 4.68 | pIC50 (SMMC-7721): 4.57 | pIC50 (HepG2): 4.31 | pIC50 [2]: 4.40 | inhibition of growth at 10 µM [3]: 52.4%

COc1ccc2c(=O)c3c(OC)cc(OC)c(-c4cc(C(F)(F)F)cc(C(F)(F)F)c4)c3oc2c1OC
inhibition of growth at 10 µM [3]: 14.2%

O=c1[nH]cc(F)c(=O)[nH]1 [FLUOROURACIL]
pIC50 [1]: 6.22 | pIC50 (SMMC-7721): 4.84 | pIC50 (HepG2): 4.90 | pIC50 [2]: 4.81

COc1ccc2c(=O)c3c(OC)cc(OC)c(-c4ccc(S(C)(=O)=O)cc4)c3oc2c1OC
inhibition of growth at 10 µM [3]: 1.59%

COc1cccc(-c2c(OC)cc(OC)c3c(=O)c4ccc(OC)c(OC)c4oc23)c1
pIC50 [1]: 4.32 | pIC50 (SMMC-7721): 4.98 | pIC50 (HepG2): 4.54 | pIC50 [2]: 4.92 | inhibition of growth at 10 µM [3]: 55.2%

COc1ccc2c(=O)c3c(OC)cc(OC)c(-c4ccc(F)cc4)c3oc2c1OC
inhibition of growth at 10 µM [3]: 13.9%

COc1ccc2c(=O)c3c(OC)cc(OC)c(-c4cccc(F)c4)c3oc2c1OC
inhibition of growth at 10 µM [3]: 35.2%

COc1ccc2c(=O)c3c(OC)cc(OC)c(-c4cccc(C=O)c4)c3oc2c1OC
inhibition of growth at 10 µM [3]: 13%

COc1ccc2c(=O)c3c(OC)cc(OC)c(-c4cc(F)ccc4F)c3oc2c1OC
inhibition of growth at 10 µM [3]: 17.4%

COc1ccc2c(=O)c3c(OC)cc(OC)c(-c4ccc(F)c(F)c4)c3oc2c1OC
inhibition of growth at 10 µM [3]: 5.85%

COc1ccc2c(=O)c3c(OC)cc(OC)c(-c4ccccc4OC(F)(F)F)c3oc2c1OC
inhibition of growth at 10 µM [3]: 33%

COc1ccc2c(=O)c3c(OC)cc(OC)c(-c4cccc(C(F)(F)F)c4)c3oc2c1OC
inhibition of growth at 10 µM [3]: 30%

COC(=O)c1ccc(-c2c(OC)cc(OC)c3c(=O)c4ccc(OC)c(OC)c4oc23)cc1
inhibition of growth at 10 µM [3]: -5.48%

COc1ccc2c(=O)c3c(OC)cc(OC)c(-c4ccc(C(C)(C)C)cc4)c3oc2c1OC
pIC50 [1]: < 4.00 | pIC50 (SMMC-7721): 4.74 | pIC50 (HepG2): 4.41 | pIC50 [2]: 4.48 | inhibition of growth at 10 µM [3]: 56.3%

COc1cc(OC)cc(-c2c(OC)cc(OC)c3c(=O)c4ccc(OC)c(OC)c4oc23)c1
pIC50 [1]: 4.48 | pIC50 (SMMC-7721): 4.50 | pIC50 (HepG2): 4.35 | pIC50 [2]: 4.50 | inhibition of growth at 10 µM [3]: 58%

COc1ccc2c(=O)c3c(OC)cc(OC)c(-c4ccc(C#N)cc4)c3oc2c1OC
inhibition of growth at 10 µM [3]: -1.84%

COc1ccc2c(=O)c3c(OC)cc(OC)c(-c4ccc(C(C)=O)cc4)c3oc2c1OC
inhibition of growth at 10 µM [3]: 13.2%

CCc1ccc(-c2c(OC)cc(OC)c3c(=O)c4ccc(OC)c(OC)c4oc23)cc1
pIC50 [1]: 4.16 | pIC50 (SMMC-7721): 4.79 | pIC50 (HepG2): 4.55 | pIC50 [2]: 4.65 | inhibition of growth at 10 µM [3]: 77.1%
